Experimental findings from ChEMBL document CHEMBL2177015, “Bicyclization and tethering to albumin yields long-acting peptide antagonists” (J Med Chem, 2012) are described below.

What is called half-life is the time in which the quantity being followed falls by half. The Ki is the dissociation constant of the complex between target and ligand, obtained from inhibition or displacement. For orientation: Kd means the free concentration of one partner at which half of the binding sites on the other are occupied at equilibrium, for simple one-to-one binding. Low values mean a tighter complex, high ones a looser complex.

Starred links: 1 amine or outer side, 2 acyl side, 3 side chain; linkers in the order of their positions; H or OH if unused. Positions of bridges follow the written chain, without caps; N, C: chain ends. Residues, ends and D or L forms follow the SMILES beside them. TBMB = c1c(C[*:1])cc(C[*:3])cc1C[*:2]; mXylylene = c1cc(C[*:1])cc(C[*:2])c1; pXylylene = c1cc(C[*:2])ccc1C[*:1]

Data set [1] can be described thus: (§1) Drug degradation in mouse plasma at 50 uM after 24 to 48 hrs by RP-HPLC analysis. It is filed as ADME, cell-free. Conditions: read-out: Drug degradation. In short, it runs like this:
(§2)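 Peptide spiked from 1 mM water stock into mouse plasma (final 50 μM) and incubated at 37 °C. Samples taken at 0, 24 and 48 h, mixed 1:1 with water containing 0.1% TFA and stored at −20 °C. Analysed by RP-HPLC on a C8 column with 220 nm absorbance; peaks identified by ESI-MS.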

The nature of data set [2]: Terminal half life in rabbit. Conditions: in vivo. Format: ADME, organism-based, Oryctolagus cuniculus.
Data set [3] is described as follows: Terminal half life in mouse. Format: ADME, organism-based. Conditions: in vivo. An outline of the steps: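 Female BALB/c mice aged 7–9 weeks, given 200 μL of 50 μM in PBS intravenously; 2–3 mice per time point. EDTA plasma sampled up to 320 min or up to 48 h. Conjugate measured by reversed-phase UFLC with fluorescence detection (ex 490, em 525 nm) and by uPA-capture ELISA with antifluorescein detection. Data fitted to a two-compartment model; t1/2 β taken.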

Data set [4] has as its system Plasma. Put plainly: Drug degradation in mouse plasma at 50 uM after 24 hrs by RP-HPLC analysis. It is filed as ADME, cell-free. An outline of the steps: as §2
Data set [5] relates to Plasma. Described as §1. Format: ADME, cell-free. Conditions: 50 µM. An outline of the steps:
as §2

Data set [6] deals with T1, Urokinase-type plasminogen activator (Homo sapiens, UniProt P00749). Put plainly: Inhibition of human uPA using H-Glu-Gly-Arg-pNA as substrate after 1 hr in presence of ovalbumin. In short, it runs like this:
(§3)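 Human urinary low-molecular-weight uPA (1.5 nM) with 2-fold inhibitor dilutions (8 μM to 1.95 nM) at 25 °C. Additive: 0.1% casein (±1.5 μM hSA or mSA), 0.1% ovA or 0.1% bSA. Substrate 50 μM H-Glu-Gly-Arg-pNA; A405 initial rates over 1 h. Ki from Kiapp corrected for substrate; means of ≥3.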

The target of data set [7] is T1, Urokinase-type plasminogen activator. The data set can be described thus: Inhibition of human uPA using H-Glu-Gly-Arg-pNA as substrate after 1 hr in presence of bovine serum albumin. An outline of the steps: as §3
For data set [8] the target is unchanged. Put plainly: Inhibition of human uPA using H-Glu-Gly-Arg-pNA as substrate after 1 hr in presence of casein and mouse serum albumin. An outline of the steps:
as §3

Data set [9] shares this target. Put plainly: Inhibition of human uPA using H-Glu-Gly-Arg-pNA as substrate after 1 hr in presence of casein and human serum albumin. An outline of the steps:
as §3

For data set [10] the target is unchanged. The data set can be described thus: Inhibition of human uPA using H-Glu-Gly-Arg-pNA as substrate after 1 hr in presence of casein. In short, it runs like this:
as §3

Data set [11] has the same target. The data set can be described thus: Inhibition of human uPA. An outline of the steps: as §3
Data set [12] concerns the target Albumin (Mus musculus, UniProt P07724). Put plainly: Binding affinity to mouse serum albumin by fluorescence polarization assay. It is filed as ADME. An outline of the steps:
(§4)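 Proteins serially diluted 3/2-fold in phosphate buffer (10 mM Na2HPO4, pH 7.4, 150 mM NaCl) and mixed 1:1 with fluorescein-labelled peptide. Incubated 30 min at room temperature, then fluorescence polarization read (excitation 480 nm, emission 535 nm). KD from nonlinear regression of anisotropy against total protein concentration using a quadratic binding equation. Done at 25 °C.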
(In general: In fluorescence polarisation assays a small probe gives low polarisation when free and higher when bound to something large.)

Data set [13] deals with Albumin (Homo sapiens, UniProt P02768). Put plainly: Binding affinity to human serum albumin by fluorescence polarization assay. It is filed as ADME. In short, it runs like this: as §4
Chain of Albumin (Homo sapiens, UniProt P02768) (P02768 whole entry): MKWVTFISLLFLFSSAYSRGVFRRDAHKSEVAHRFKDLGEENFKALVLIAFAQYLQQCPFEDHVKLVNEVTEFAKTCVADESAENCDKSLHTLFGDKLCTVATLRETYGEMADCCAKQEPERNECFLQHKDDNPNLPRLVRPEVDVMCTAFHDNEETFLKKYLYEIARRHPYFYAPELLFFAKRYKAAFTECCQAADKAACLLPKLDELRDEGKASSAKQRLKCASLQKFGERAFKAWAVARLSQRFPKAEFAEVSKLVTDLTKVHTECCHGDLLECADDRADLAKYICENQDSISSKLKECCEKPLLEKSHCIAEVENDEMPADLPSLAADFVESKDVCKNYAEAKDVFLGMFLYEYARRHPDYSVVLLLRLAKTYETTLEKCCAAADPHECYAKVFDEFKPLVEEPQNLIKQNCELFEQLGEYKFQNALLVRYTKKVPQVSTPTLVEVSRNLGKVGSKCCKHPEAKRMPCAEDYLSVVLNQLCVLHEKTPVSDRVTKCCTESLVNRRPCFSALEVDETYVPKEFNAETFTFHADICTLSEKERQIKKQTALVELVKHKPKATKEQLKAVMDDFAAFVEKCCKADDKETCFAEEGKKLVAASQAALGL

Chain of Albumin (Mus musculus, UniProt P07724) (P07724 whole entry): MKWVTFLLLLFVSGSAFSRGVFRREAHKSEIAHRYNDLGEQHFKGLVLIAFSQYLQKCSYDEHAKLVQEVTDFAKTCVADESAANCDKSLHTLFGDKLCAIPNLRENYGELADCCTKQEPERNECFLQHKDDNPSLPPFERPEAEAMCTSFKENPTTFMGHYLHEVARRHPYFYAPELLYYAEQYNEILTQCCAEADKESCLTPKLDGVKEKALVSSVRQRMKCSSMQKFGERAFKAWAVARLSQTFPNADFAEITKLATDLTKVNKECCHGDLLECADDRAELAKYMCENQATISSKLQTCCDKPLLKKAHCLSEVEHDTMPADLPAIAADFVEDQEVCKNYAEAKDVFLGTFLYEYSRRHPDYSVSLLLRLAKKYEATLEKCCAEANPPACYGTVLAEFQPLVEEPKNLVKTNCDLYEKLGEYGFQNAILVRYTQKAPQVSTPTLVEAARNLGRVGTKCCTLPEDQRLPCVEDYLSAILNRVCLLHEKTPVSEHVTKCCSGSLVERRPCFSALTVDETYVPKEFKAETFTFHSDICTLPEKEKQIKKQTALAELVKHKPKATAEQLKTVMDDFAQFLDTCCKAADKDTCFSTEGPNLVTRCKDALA

Take `CC(C)[C@@H]1NC(=O)[C@H](CCC(=O)O)NC(=O)[C@H](Cc2ccc(O)cc2)NC(=O)[C@H](CCCNC(=N)N)NC(=O)[C@H](CO)NC(=O)[C@@H](NC(=O)[C@H](C)N)CSCc2ccc(cc2)CSC[C@@H](C(=O)NCC(N)=O)NC(=O)[C@H](C)NC(=O)[C@H](CO)NC(=O)CNC(=O)[C@H](CCCNC(=N)N)NC(=O)CNC(=O)[C@H](CCCNC(=N)N)NC(=O)[C@H](CO)NC(=O)[C@H](CC(=O)O)NC1=O` (H-ACSRYEVDSRGRGSACG-NH2; linker 2-16 via pXylylene): in data set [1], the metabolised at 50 µM came to 60%.
Regarding `CC[C@H](C)[C@H](NC(=O)[C@H](CC(=O)O)NC(=O)[C@H](CCC(=O)O)NC(=O)[C@H](CCSC)NC(=O)[C@H](CC(C)C)NC(=O)[C@H](CCCNC(=N)N)NC(=O)[C@@H](N)CCC(N)=O)C(=O)N[C@@H](CS)C(=O)N[C@@H](CC(C)C)C(=O)N1CCC[C@H]1C(=O)N[C@@H](CCCNC(=N)N)C(=O)N[C@@H](Cc1c[nH]c2ccccc12)C(=O)NCC(=O)N[C@@H](CS)C(=O)N[C@@H](CC(C)C)C(=O)N[C@@H](Cc1c[nH]c2ccccc12)C(=O)N[C@@H](CCC(=O)O)C(=O)N[C@@H](CC(=O)O)C(=O)N[C@@H](CC(=O)O)C(=O)N[C@@H](Cc1ccccc1)C(N)=O`, the figures for the half-life in data set [2] and in data set [3] were 2.85 days and 1180 min, respectively.
Take `C[C@@H]1NC(=O)[C@H](CO)NC(=O)CNC(=O)[C@H](CCCNC(=N)N)NC(=O)CNC(=O)[C@H](CCCNC(=N)N)NC(=O)[C@@H](N)CSCc2cccc(c2)CSC[C@@H](C(=O)NCC(N)=O)NC1=O` (H-CRGRGSACG-NH2; linker 1-8 via mXylylene): the Stability result in the data set with Plasma [4] is listed as “Unstable”.
With `CC(C)[C@@H]1NC(=O)[C@H](CCC(=O)O)NC(=O)[C@H](Cc2ccc(O)cc2)NC(=O)[C@H](CCCNC(=N)N)NC(=O)[C@H](CO)NC(=O)[C@@H](NC(=O)[C@H](C)N)CSCc2cccc(c2)CSC[C@@H](C(N)=O)NC(=O)[C@H](CC(=O)O)NC1=O` (H-ACSRYEVDC-NH2; linker 2-9 via mXylylene), the Stability entry in the data set with Plasma [4] was “Unstable”.
In the case of `CC(C)[C@H](NC(=O)[C@H](CCC(=O)O)NC(=O)[C@H](Cc1ccc(O)cc1)NC(=O)[C@H](CCCNC(=N)N)NC(=O)[C@H](CO)NC(=O)[C@H](CO)NC(=O)[C@H](C)N)C(=O)N[C@@H](CC(=O)O)C(=O)N[C@@H](CO)C(=O)N[C@@H](CCCNC(=N)N)C(=O)NCC(=O)N[C@@H](CCCNC(=N)N)C(=O)NCC(=O)N[C@@H](CO)C(=O)N[C@@H](C)C(=O)N[C@@H](CO)C(=O)NCC(N)=O` (H-ASSRYEVDSRGRGSASG-NH2), the Stability entry with Plasma [5] was “Unstable”.
In the case of `CC(C)[C@@H]1NC(=O)[C@H](CCC(=O)O)NC(=O)[C@H](Cc2ccc(O)cc2)NC(=O)[C@H](CCCN=C(N)N)NC(=O)[C@H](CO)NC(=O)[C@@H](NC(=O)[C@H](C)N)CSCc2cc3cc(c2)CSC[C@H](NC(=O)[C@H](CC(=O)O)NC1=O)C(=O)N[C@@H](CCCN=C(N)N)C(=O)NCC(=O)N[C@@H](CCCN=C(N)N)C(=O)NCC(=O)N[C@@H](CO)C(=O)N[C@@H](C)C(=O)N[C@H](C(=O)NCC(N)=O)CSC3` (H-ACSRYEVDCRGRGSACG-NH2; linker 2-9-16 via TBMB), the Ki in data set [6] stood at 56 nM; in data set [7] it was 53 nM; in data set [8], 54 nM; in data set [9] it was 60 nM; in data set [10], 52 nM; in data set [11], 53 nM. Moreover, the Stability entry with Plasma [5] was “Unstable”.
On to `CC[C@H](C)[C@H](NC(=O)[C@H](CC(C)C)NC(=O)[C@H](CCCNC(=N)N)N[C@@H](CCCCN)C(=O)NCCCCN=[N+]=[N-])C(=O)N[C@@H](CCC(=O)O)C(=O)N[C@@H](CC(=O)O)C(=O)N[C@H](C(=O)N[C@H]1CSSC[C@@H](C(=O)N[C@@H](CC(C)C)C(=O)N[C@@H](Cc2c[nH]c3ccccc23)C(=O)N[C@@H](CCC(=O)O)C(=O)N[C@@H](CC(=O)O)C(=O)N[C@@H](CC(=O)O)C(=O)O)NC(=O)CNC(=O)[C@H](Cc2c[nH]c3ccccc23)NC(=O)[C@H](CCCNC(=N)N)NC(=O)[C@@H]2CCCN2C(=O)[C@H](CC(C)C)NC1=O)[C@@H](C)CC`, for which the Kd is 24 nM at Albumin [12] and 321 nM on Albumin [13].
